From ChEMBL document CHEMBL1151705, “Novel azalides derived from 16-membered macrolides. Part II: Isolation of the linear 9-formylcarboxylic acid and its sequential macrocyclization with an amino alcohol or an azidoamine” (2008)
In brackets after ≈: the same amount, converted by molar mass.

How the values were obtained:
Assay type in all cases: functional
[1] = test system: Streptococcus pyogenes; assay: Antimicrobial activity against Streptococcus pyogenes 2 constitutively expressing ermB after 20 hrs by agar dilution method
Procedure, shortened: (§1)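 Streptococci, H. influenzae and M. catarrhalis were precultured on blood agar plates. Suspensions of about 10⁶ CFU/ml were inoculated onto sensitivity disk agar supplemented with 5% horse blood and incubated at 37 °C for 20 h. MIC was read as the lowest drug concentration with no visible growth.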

[2] = test system: Streptococcus pneumoniae; assay: Antimicrobial activity against Streptococcus pneumoniae 9 expressing mefA after 20 hrs by agar dilution method; conditions: Streptococcus pneumoniae, 20 h; read-out: MIC; procedure, shortened: as §1
[3] = test system: Staphylococcus aureus; assay: Antimicrobial activity against Staphylococcus aureus 6 expressing inducible ermB after 20 hrs by agar dilution method
Procedure, shortened: (§2)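 Agar dilution MIC. S. aureus seed culture was grown in sensitivity test broth. Cell suspension (about 10⁶ CFU/ml) was inoculated onto sensitivity disk agar with 5% horse blood and incubated at 37 °C for 20 h. MIC was the lowest drug concentration that prevented visible growth.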

[4] = test system: Streptococcus pyogenes; assay: Antimicrobial activity against drug-susceptible Streptococcus pyogenes 1 after 20 hrs by agar dilution method; conditions: Streptococcus pyogenes, 20 h; read-out: MIC; procedure, shortened: as §1
[5] = test system: Streptococcus pneumoniae; assay: Antimicrobial activity against Streptococcus pneumoniae 6 constitutively expressing ermB after 20 hrs by agar dilution method; conditions: Streptococcus pneumoniae, 20 h; read-out: MIC; procedure, shortened: as §1
[6] = test system: Staphylococcus aureus; assay: Antimicrobial activity against drug-susceptible Staphylococcus aureus 2 after 20 hrs by agar dilution method; conditions: Staphylococcus aureus, 20 h; read-out: MIC; procedure, shortened: as §2
[7] = test system: Haemophilus influenzae; assay: Antimicrobial activity against drug-susceptible Haemophilus influenzae 3 after 20 hrs by agar dilution method; conditions: Haemophilus influenzae, 20 h; read-out: MIC; procedure, shortened: as §1
[8] = test system: Moraxella catarrhalis; assay: Antimicrobial activity against drug-susceptible Moraxella catarrhalis 1 after 20 hrs by agar dilution method; conditions: Moraxella catarrhalis, 20 h; read-out: MIC; procedure, shortened: as §1
[9] = test system: Haemophilus influenzae; assay: Antimicrobial activity against drug-susceptible Haemophilus influenzae 2 after 20 hrs by agar dilution method; conditions: Haemophilus influenzae, 20 h; read-out: MIC; procedure, shortened: as §1
[10] = test system: Staphylococcus aureus; assay: Antimicrobial activity against drug-susceptible Staphylococcus aureus 209P JC-1 after 20 hrs by agar dilution method; conditions: Staphylococcus aureus, 209P, 20 h; read-out: MIC; procedure, shortened: as §2
[11] = test system: Streptococcus pneumoniae; assay: Antimicrobial activity against Streptococcus pneumoniae 5 constitutively expressing ermB/mefA after 20 hrs by agar dilution method; conditions: Streptococcus pneumoniae, 20 h; read-out: MIC; procedure, shortened: as §1
[12] = test system: Haemophilus influenzae; assay: Antimicrobial activity against drug-susceptible Haemophilus influenzae 4 after 20 hrs by agar dilution method; conditions: Haemophilus influenzae, 20 h; read-out: MIC; procedure, shortened: as §1
[13] = test system: Moraxella catarrhalis; assay: Antimicrobial activity against drug-susceptible Moraxella catarrhalis 2 after 20 hrs by agar dilution method; conditions: Moraxella catarrhalis, 20 h; read-out: MIC; procedure, shortened: as §1
[14] = test system: Streptococcus pyogenes; assay: Antimicrobial activity against Streptococcus pyogenes 3 expressing mefA after 20 hrs by agar dilution method; conditions: Streptococcus pyogenes, 20 h; read-out: MIC; procedure, shortened: as §1
[15] = test system: Streptococcus pneumoniae; assay: Antimicrobial activity against Streptococcus pneumoniae 10 expressing mefA after 20 hrs by agar dilution method; conditions: Streptococcus pneumoniae, 20 h; read-out: MIC; procedure, shortened: as §1
[16] = test system: Streptococcus pneumoniae; assay: Antimicrobial activity against drug-susceptible Streptococcus pneumoniae DP1 Type1 after 20 hrs by agar dilution method; procedure, shortened: as §1
[17] = test system: Haemophilus influenzae; assay: Antimicrobial activity against drug-susceptible Haemophilus influenzae 1 after 20 hrs by agar dilution method; conditions: Haemophilus influenzae, 20 h; read-out: MIC; procedure, shortened: as §1
[18] = test system: Streptococcus pneumoniae; assay: Antimicrobial activity against Streptococcus pneumoniae 7 expressing inducible ermB after 20 hrs by agar dilution method; procedure, shortened: as §1
[19] = test system: Staphylococcus aureus; assay: Antimicrobial activity against drug-susceptible Staphylococcus aureus 3 after 20 hrs by agar dilution method; conditions: Staphylococcus aureus, 20 h; read-out: MIC; procedure, shortened: as §2
[20] = test system: Streptococcus pneumoniae; assay: Antimicrobial activity against drug-susceptible Streptococcus pneumoniae 2 after 20 hrs by agar dilution method; conditions: Streptococcus pneumoniae, 20 h; read-out: MIC; procedure, shortened: as §1
[21] = test system: Staphylococcus aureus; assay: Antimicrobial activity against Staphylococcus aureus 5 expressing inducible ermB after 20 hrs by agar dilution method; conditions: Staphylococcus aureus, 20 h; read-out: MIC; procedure, shortened: as §2
[22] = test system: Staphylococcus aureus; assay: Antimicrobial activity against Staphylococcus aureus 4 constitutively expressing ermA after 20 hrs by agar dilution method; procedure, shortened: as §2
[23] = test system: Streptococcus pneumoniae; assay: Antimicrobial activity against Streptococcus pneumoniae 8 expressing inducible ermB after 20 hrs by agar dilution method; procedure, shortened: as §1
[24] = Streptococcus pneumoniae, 20 h, read-out: MIC

CCOC(=O)[C@H]1[C@H](C)O[C@@H](O[C@H]2[C@H](N(C)C)[C@@H](O)[C@H](O[C@H]3[C@@H](CC=O)C[C@@H](C)[C@@H](O)CN(CCCCc4ccccc4)CC[C@@H](C)OC(=O)C[C@@H](OC(=O)CC)[C@@H]3OC)O[C@@H]2C)C[C@@]1(C)OC(C)=O
MIC [1]: > 128 mg/L
MIC [2]: 0.06 mg/L (≈ 0.0613 µM)
MIC [3]: 0.5 mg/L (≈ 0.511 µM)
MIC [4]: 0.06 mg/L (≈ 0.0613 µM)
MIC [5]: > 128 mg/L
MIC [6]: 0.5 mg/L (≈ 0.511 µM)
MIC [7]: 4 mg/L (≈ 4.08 µM)
MIC [8]: 0.13 mg/L (≈ 0.133 µM)
MIC [9]: 1 mg/L (≈ 1.02 µM)
MIC [10]: 0.13 mg/L (≈ 0.133 µM)
MIC [11]: 128 mg/L (≈ 131 µM)
MIC [12]: 8 mg/L (≈ 8.17 µM)
MIC [13]: 0.25 mg/L (≈ 0.255 µM)
MIC [14]: 0.13 mg/L (≈ 0.133 µM)
MIC [15]: 0.06 mg/L (≈ 0.0613 µM)
MIC [16, 24]: 0.06 mg/L (≈ 0.0613 µM)
MIC [17]: 32 mg/L (≈ 32.7 µM)
MIC [18, 24]: 8 mg/L (≈ 8.17 µM)
MIC [19]: 0.25 mg/L (≈ 0.255 µM)
MIC [20]: 0.13 mg/L (≈ 0.133 µM)
MIC [21]: 0.5 mg/L (≈ 0.511 µM)
MIC [22]: > 128 mg/L
MIC [23, 24]: 8 mg/L (≈ 8.17 µM)

CCOC(=O)[C@H]1[C@H](C)O[C@@H](O[C@H]2[C@H](N(C)C)[C@@H](O)[C@H](O[C@H]3[C@@H](CC=O)C[C@@H](C)[C@@H](OC(C)=O)CN(CCCCc4ccccc4)CCN(C)C(=O)C[C@@H](OC(=O)CC)[C@@H]3OC)O[C@@H]2C)C[C@@]1(C)OC(C)=O
MIC [1]: > 128 mg/L
MIC [2]: 1 mg/L (≈ 0.994 µM)
MIC [3]: 2 mg/L (≈ 1.99 µM)
MIC [4]: 0.5 mg/L (≈ 0.497 µM)
MIC [5]: > 128 mg/L
MIC [6]: 2 mg/L (≈ 1.99 µM)
MIC [7]: 16 mg/L (≈ 15.9 µM)
MIC [8]: 1 mg/L (≈ 0.994 µM)
MIC [9]: 4 mg/L (≈ 3.98 µM)
MIC [10]: 1 mg/L (≈ 0.994 µM)
MIC [11]: > 128 mg/L
MIC [12]: 16 mg/L (≈ 15.9 µM)
MIC [13]: 1 mg/L (≈ 0.994 µM)
MIC [14]: 1 mg/L (≈ 0.994 µM)
MIC [15]: 1 mg/L (≈ 0.994 µM)
MIC [16, 24]: 0.5 mg/L (≈ 0.497 µM)
MIC [17]: > 128 mg/L
MIC [18, 24]: > 128 mg/L
MIC [19]: 1 mg/L (≈ 0.994 µM)
MIC [20]: 1 mg/L (≈ 0.994 µM)
MIC [21]: 1 mg/L (≈ 0.994 µM)
MIC [22]: > 128 mg/L
MIC [23, 24]: > 128 mg/L

CCOC(=O)[C@H]1[C@H](C)O[C@@H](O[C@H]2[C@H](N(C)C)[C@@H](O)[C@H](O[C@H]3[C@@H](CC=O)C[C@@H](C)[C@@H](O)CN(CCCCc4ccccc4)CCCOC(=O)C[C@@H](OC(=O)CC)[C@@H]3OC)O[C@@H]2C)C[C@@]1(C)OC(C)=O
MIC [1]: > 128 mg/L
MIC [2]: 0.25 mg/L (≈ 0.259 µM)
MIC [3]: 0.5 mg/L (≈ 0.518 µM)
MIC [4]: 0.06 mg/L (≈ 0.0622 µM)
MIC [6]: 1 mg/L (≈ 1.04 µM)
MIC [7]: 4 mg/L (≈ 4.14 µM)
MIC [8]: 0.13 mg/L (≈ 0.135 µM)
MIC [9]: 1 mg/L (≈ 1.04 µM)
MIC [10]: 0.25 mg/L (≈ 0.259 µM)
MIC [11]: > 128 mg/L
MIC [12]: 8 mg/L (≈ 8.29 µM)
MIC [13]: 0.25 mg/L (≈ 0.259 µM)
MIC [14]: 0.13 mg/L (≈ 0.135 µM)
MIC [15]: 0.13 mg/L (≈ 0.135 µM)
MIC [16, 24]: 0.13 mg/L (≈ 0.135 µM)
MIC [17]: 16 mg/L (≈ 16.6 µM)
MIC [18, 24]: 4 mg/L (≈ 4.14 µM)
MIC [19]: 0.25 mg/L (≈ 0.259 µM)
MIC [20]: 0.13 mg/L (≈ 0.135 µM)
MIC [21]: 0.25 mg/L (≈ 0.259 µM)
MIC [22]: > 128 mg/L
MIC [23, 24]: 16 mg/L (≈ 16.6 µM)

CCOC(=O)[C@H]1[C@H](C)O[C@@H](O[C@H]2[C@H](N(C)C)[C@@H](O)[C@H](O[C@H]3[C@@H](CC=O)C[C@@H](C)[C@@H](OC(C)=O)CN(C)CCN(CCCCc4ccccc4)C(=O)C[C@@H](OC(=O)CC)[C@@H]3OC)O[C@@H]2C)C[C@@]1(C)OC(C)=O
MIC [1]: > 128 mg/L
MIC [2]: 0.5 mg/L (≈ 0.497 µM)
MIC [3]: 1 mg/L (≈ 0.994 µM)
MIC [4]: 0.5 mg/L (≈ 0.497 µM)
MIC [5]: > 128 mg/L
MIC [6]: 2 mg/L (≈ 1.99 µM)
MIC [7]: > 128 mg/L
MIC [8]: 1 mg/L (≈ 0.994 µM)
MIC [9]: 8 mg/L (≈ 7.95 µM)
MIC [10]: 1 mg/L (≈ 0.994 µM)
MIC [11]: > 128 mg/L
MIC [12]: 16 mg/L (≈ 15.9 µM)
MIC [13]: 2 mg/L (≈ 1.99 µM)
MIC [14]: 2 mg/L (≈ 1.99 µM)
MIC [15]: 0.5 mg/L (≈ 0.497 µM)
MIC [16, 24]: 0.13 mg/L (≈ 0.129 µM)
MIC [17]: > 128 mg/L
MIC [18, 24]: 16 mg/L (≈ 15.9 µM)
MIC [19]: 1 mg/L (≈ 0.994 µM)
MIC [20]: 0.5 mg/L (≈ 0.497 µM)
MIC [21]: 0.5 mg/L (≈ 0.497 µM)
MIC [22]: > 128 mg/L
MIC [23, 24]: 16 mg/L (≈ 15.9 µM)

CCOC(=O)[C@H]1[C@H](C)O[C@@H](O[C@H]2[C@H](N(C)C)[C@@H](O)[C@H](O[C@H]3[C@@H](CC=O)C[C@@H](C)[C@@H](O)CN(CCCCc4ccccc4)CCC(C)NC(=O)C[C@@H](OC(=O)CC)[C@@H]3OC)O[C@@H]2C)C[C@@]1(C)OC(C)=O (stereo in doubt; form 1)
MIC [1]: > 128 mg/L
MIC [2]: 0.25 mg/L (≈ 0.256 µM)
MIC [3]: 0.5 mg/L (≈ 0.511 µM)
MIC [4]: 0.06 mg/L (≈ 0.0613 µM)
MIC [5]: > 128 mg/L
MIC [6]: 1 mg/L (≈ 1.02 µM)
MIC [7]: 4 mg/L (≈ 4.09 µM)
MIC [8]: 0.13 mg/L (≈ 0.133 µM)
MIC [9]: 1 mg/L (≈ 1.02 µM)
MIC [10]: 0.25 mg/L (≈ 0.256 µM)
MIC [11]: > 128 mg/L
MIC [12]: 4 mg/L (≈ 4.09 µM)
MIC [13]: 0.13 mg/L (≈ 0.133 µM)
MIC [14]: 0.25 mg/L (≈ 0.256 µM)
MIC [15]: 0.25 mg/L (≈ 0.256 µM)
MIC [16]: 0.06 mg/L (≈ 0.0613 µM)
MIC [17]: 16 mg/L (≈ 16.4 µM)
MIC [18]: 128 mg/L (≈ 131 µM)
MIC [19]: 0.25 mg/L (≈ 0.256 µM)
MIC [20]: 0.13 mg/L (≈ 0.133 µM)
MIC [21]: 0.25 mg/L (≈ 0.256 µM)
MIC [22]: > 128 mg/L
MIC [23]: 128 mg/L (≈ 131 µM)
